Measurements of several laboratories.
Compare with care: the assays were run in different laboratories.
Target: Dual specificity mitogen-activated protein kinase kinase 5 (MAP2K5, Homo sapiens, UniProt Q13163)
One construct used (Q13163 1-448): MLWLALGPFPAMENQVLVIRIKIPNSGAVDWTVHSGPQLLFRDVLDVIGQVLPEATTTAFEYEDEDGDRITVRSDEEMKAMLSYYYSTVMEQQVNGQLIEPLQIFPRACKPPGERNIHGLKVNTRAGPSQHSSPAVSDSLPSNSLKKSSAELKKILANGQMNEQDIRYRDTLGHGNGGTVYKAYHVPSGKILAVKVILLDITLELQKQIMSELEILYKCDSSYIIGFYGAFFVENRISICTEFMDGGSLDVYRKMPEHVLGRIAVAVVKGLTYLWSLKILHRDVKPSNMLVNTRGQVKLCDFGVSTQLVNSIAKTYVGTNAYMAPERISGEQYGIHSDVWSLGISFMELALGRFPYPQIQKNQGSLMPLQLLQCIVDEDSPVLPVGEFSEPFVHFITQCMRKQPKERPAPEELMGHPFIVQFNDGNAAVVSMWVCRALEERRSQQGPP

Compound | read-out | mode | method | concentration | quantity | value
CC(C)(O)c1cncc(-c2nc3ccc(F)cc3n2C2CC2)c1 | cell-free assay | – | competition with immobilised ligand | 1 µM | remaining binding | 100%
Cc1sc(C(=O)NC2COC2)cc1-n1cc(NC(=O)Nc2c(F)cccc2Cl)cn1 | enzyme activity | inhibitor | – | 10 µM | remaining activity | 96.8%
COc1cccc2c(NCc3ccccc3)nc(-n3c(N)nc4ccccc43)nc12 | target engagement in cells | inhibitor | chemoproteomics | 20 mM | inhibition | 6.7%
CC1=C(C#N)C(c2ccc3c(c2)c(NC(=O)c2ccccc2C)nn3C)C(C#N)=C(C)N1 | cell-free assay | – | competition with immobilised ligand | 1 µM | remaining binding | 79%
CC(C)(C)c1nc(-c2cccc(NS(=O)(=O)c3c(F)cccc3F)c2F)c(-c2ccnc(N)n2)s1 | enzyme activity | inhibitor | radiometric | 1 µM | remaining activity | 90%
CCCCNc1ncc2c(-c3ccc(F)cc3)nn(C[C@H]3CC[C@H](N)CC3)c2n1 | target engagement in cells | inhibitor | chemoproteomics | 20 mM | inhibition | 83%
Nc1ncnc2occ(-c3ccc(NC(=O)Nc4cc(C(F)(F)F)ccc4F)cc3)c12 | cell-free assay | inhibitor | – | 20 µM | remaining signal | 0.15%
CC(C)(C)c1nc2c(s1)c1nc(N)ncc1c1ccc(NS(=O)(=O)c3c(F)cccc3F)c(F)c12 | enzyme activity | inhibitor | radiometric | 1 µM | remaining activity | 80%
Cc1ccc(C(=O)Nc2ccc(CN3CCN(C)CC3)c(C(F)(F)F)c2)cc1C#Cc1cnc2cccnn12 | enzyme activity | inhibitor | – | 23.5 nM | remaining activity | 2.4%
O=C(Nc1cnn(-c2csc(C(=O)NC3COC3)c2)c1)Nc1ccccc1Cl | enzyme activity | inhibitor | – | 5 µM | remaining activity | 98.2%
